Compound activity: PubChem BioAssay, several laboratories
Rtt109 Vps75: blocks Candida albicans Rtt109/Vps75 acetyltransferase activity. Q5AAJ8. purified Rtt109/Vps75, ThioGlo CoA-SH fluorescence, 4 h. inhibition, % at 34.9 µM. 0.16% of 330,000 active. AID 540336;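 active means inhibition of at least 50% in every replicate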
Target sequence (Q5AAJ8 whole entry, looked up): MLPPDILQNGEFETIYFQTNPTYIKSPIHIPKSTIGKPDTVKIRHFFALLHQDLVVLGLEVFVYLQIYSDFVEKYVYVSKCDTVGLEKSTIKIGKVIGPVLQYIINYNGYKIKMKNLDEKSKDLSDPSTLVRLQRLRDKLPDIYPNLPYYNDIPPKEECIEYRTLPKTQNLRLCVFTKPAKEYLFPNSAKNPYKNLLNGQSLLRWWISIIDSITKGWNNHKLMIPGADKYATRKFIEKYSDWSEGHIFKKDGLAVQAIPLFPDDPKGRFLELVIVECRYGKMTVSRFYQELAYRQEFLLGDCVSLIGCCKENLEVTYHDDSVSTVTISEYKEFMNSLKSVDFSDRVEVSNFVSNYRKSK
FGF22 binding-1: binders of recombinant human FGF22 by thermal shift. SYPRO orange fluorescence; percent of sucrose octasulfate shift, DMSO zero. activity (Tm shift, normalised), % at 9.99 µM. 1.5% of 340,000 active. AID 651658;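 active means mean Tm shift, scaled 0 neutral to 100 positive control, at about 1.3% or above, every replicate too, limit read from the data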
Target sequence (Q9HCT0 whole entry, looked up): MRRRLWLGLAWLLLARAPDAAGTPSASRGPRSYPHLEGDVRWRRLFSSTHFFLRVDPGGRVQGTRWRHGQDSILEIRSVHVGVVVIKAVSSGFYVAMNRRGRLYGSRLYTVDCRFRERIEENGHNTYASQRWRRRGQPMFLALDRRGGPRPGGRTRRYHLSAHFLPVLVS
ARFGAP1 inhibitor: inhibits rat ARF GTPase activating protein 1; Arfgap1-stimulated ARF1 GTP hydrolysis, GDP FP detection; inhibition, % at 16.5 µM; 0.26% of 360,000 active; AID 651572;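 active means inhibition above a per-plate limit, mean inhibition of low control wells plus 3 SD, cut at about 25% in these data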;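 further: 0% = DMSO wells with enzyme and 100% = wells lacking Arfgap1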
Target sequence (Q62848 1-136 limits assumed): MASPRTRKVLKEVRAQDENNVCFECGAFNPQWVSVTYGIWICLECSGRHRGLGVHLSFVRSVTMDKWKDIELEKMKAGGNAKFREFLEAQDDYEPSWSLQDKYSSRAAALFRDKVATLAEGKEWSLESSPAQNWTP
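Material: rat Arfgap1 catalytic domain, aa 1-136; also added: human ARF1(Δ1-17)-GTP substrate; compound dosing: one concentration, 16.5 µM, DMSO 1.26%; incubation: GTP hydrolysis reaction 2 h at 25 °C; measured by: Tracer-displacement fluorescence polarization with EDTA stop, 620/688 nm; evaluation: % inhibition from polarization; repeats: one replicate per compound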
ASAP1 GAP inh: blocks human ASAP1-stimulated Arf1 GTP hydrolysis; Q9ULH1; GDP FP detection; inhibition, % at 16.5 µM; 0.19% of 360,000 active; AID 624377; in the data active means inhibition above about 25%;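 further: 0% = vehicle with enzyme and substrate and 100% = no enzyme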
Efflux pump mplx: blocks antifungal efflux pumps in multiplex yeast assay; S. cerevisiae Candida pump triplex, Nile Red efflux; inhibition, % at 10 µM; 0.44% of 330,000 active; AID 485275;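 active means plate passing quality check with inhibition over a set limit, or well fluorescence over plate mean plus 4 SD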;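 further: Nile Red retained in pooled yeast measured as flow cytometry median fluorescence; 0% = buffer negative control and 100% = Enniatin B positive control; higher means more Nile Red kept so more efflux inhibition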
FGF22 binding-2: FGF22 (human) binding in thermal shift. shares compounds with FGF22 binding-1. recombinant FGF22 thermal shift, SYPRO orange fluorescence. thermal shift activity, °C (ΔTm) at 38 µM. 2% of 1,000 active. AID 720646;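 active means fitted rise in melting shift crosses a set limit at or below the top valid dose tested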
FGF22 TSA DP: FGF22 (human) binding by thermal shift | shares compounds with FGF22 binding-1 | Thermal shift assay, SYPRO orange, melting temperature shift | Tm shift (activity), % at 38 µM | 50 tested, under 10 active | AID 743017;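 active means compounds whose fitted dose curve of melting temperature shift rises past a set threshold within the tested doses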
SYPRO no-protein: shows thermal shift signal without protein, FGF22 counter-screen; 2% of 1,000 active; shares compounds with FGF22 binding-1; compound-only SYPRO orange thermal shift counter-screen, no protein; AC50, µM (top dose mostly 38 µM);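 active means rising signal whose fitted curve reaches the 0.54 level within the top valid dose, showing a melting point, actives reach about 13 µM in these data; inactive means the rest, including activity in the opposite direction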; further: value is where the raw curve crosses a fixed level and not half-maximal
Numbers without * were called inactive; [ ] = remark or other dose. Rows were chosen to be rich in hits. Some 1.9% of all compounds tested hit in one or more screens of this group.

COc1ccccc1CNC(=O)C[C@H]1CC[C@@H]2[C@H](COC[C@H](O)CN2C(=O)Nc2ccc(Cl)cc2)O1 was read as FGF22 binding-1 17*, FGF22 binding-2 -0.099 and SYPRO no-protein inactive.
`S=C(Nc1ccccc1)Nc1ccccn1` gave FGF22 binding-1 0, ARFGAP1 inhibitor -1 and ASAP1 GAP inh 14.
`Cc1noc(C)c1S(=O)(=O)N1CCC(C(=O)N2CCN(C3CCCC3)CC2)CC1` gave Efflux pump mplx 0.
`Cc1ccc(OCc2nnc(SCC(=O)Nc3ccc(N4CCOCC4)cc3)o2)cc1` gave Rtt109 Vps75 -3, FGF22 binding-1 0, ARFGAP1 inhibitor 19, ASAP1 GAP inh 6 and Efflux pump mplx 0.
COc1ccc(OC2OC3COC(c4ccco4)OC3C(O)C2NC(C)=O)cc1 (stereo unspecified) was read as Rtt109 Vps75 -2, FGF22 binding-1 0, ARFGAP1 inhibitor -5, ASAP1 GAP inh 9 and Efflux pump mplx 0.
Screening Cc1ccc(NC(=O)CCc2ccc(S(=O)(=O)N3CCOCC3)cc2)c(O)c1 returned Rtt109 Vps75 -6, FGF22 binding-1 0, ARFGAP1 inhibitor -8, ASAP1 GAP inh -1 and Efflux pump mplx 0.
O=C(NC1CCCCC1)C(c1ccncc1)N(C(=O)c1ccco1)c1ccc(F)cc1 (stereo unspecified) was read as Rtt109 Vps75 -5, FGF22 binding-1 0, ARFGAP1 inhibitor -12, ASAP1 GAP inh -3 and Efflux pump mplx 0.
Screening C[C@H]1CN([C@@H](C)CO)C(=O)c2cc(NS(=O)(=O)c3cn(C)cn3)ccc2O[C@H]1CN(C)Cc1ccccc1 returned FGF22 binding-1 24*, FGF22 binding-2 -0.038 and SYPRO no-protein inactive.
For C[C@H](CO)N1C[C@H](C)[C@@H](CN(C)C(=O)Nc2cccc3ccccc23)Oc2c(NS(C)(=O)=O)cccc2C1=O the results were FGF22 binding-1 1.8*, FGF22 binding-2 0.15[42 µM] and SYPRO no-protein inactive.
CNC(=O)C[C@H]1CC[C@@H]2[C@H](COc3ccc(NC(=O)c4ccccc4OC)cc3C(=O)N2C)O1 was read as FGF22 binding-1 2.6*, FGF22 binding-2 -0.021 and SYPRO no-protein inactive.
`NC(=O)c1ccccc1NC(=O)CSc1nc2ccccc2c(=O)[nH]1` gave Rtt109 Vps75 14, FGF22 binding-1 0, ARFGAP1 inhibitor -2, ASAP1 GAP inh 4 and Efflux pump mplx 0.
Screening CN1C[C@H](O)COC[C@H]2O[C@H](CC(=O)N3CCN(c4ccccc4)CC3)CC[C@@H]21 returned FGF22 binding-1 0.
Screening N#C/C(=C\c1ccc2c(c1)OCO2)C(=O)NCc1ccco1 returned FGF22 binding-1 0, ARFGAP1 inhibitor 0, ASAP1 GAP inh -9 and Efflux pump mplx 0.
For CC(=O)c1ccc(S(=O)(=O)N2CCN(CC(=O)Nc3ccc(Cl)c([N+](=O)[O-])c3)CC2)cc1 the results were Rtt109 Vps75 0, FGF22 binding-1 2.6*, ARFGAP1 inhibitor 3, ASAP1 GAP inh 5, Efflux pump mplx 0, FGF22 binding-2 0.023 and SYPRO no-protein inactive.
`CC1(C)CC(=O)c2cc3c(nc2C1)CC(C)(C)CC3=O` gave Rtt109 Vps75 0, ARFGAP1 inhibitor 6, ASAP1 GAP inh -12 and Efflux pump mplx 0.
For Cc1cc2ccccc2n1CCNC(=O)COc1ccccc1 the results were Rtt109 Vps75 -1, FGF22 binding-1 0, ARFGAP1 inhibitor 5, ASAP1 GAP inh 3 and Efflux pump mplx 0.
Screening CCOc1ccc(NS(=O)(=O)c2ccc(C(=O)NNC(=O)c3ccccc3O)cc2)cc1 returned Rtt109 Vps75 12, FGF22 binding-1 1.4*, ARFGAP1 inhibitor 13, ASAP1 GAP inh 0, Efflux pump mplx 0, FGF22 binding-2 0.018 and SYPRO no-protein inactive.
`Cn1c(=O)cc(OCCCC(=O)NCCCN2CCN(Cc3ccccc3)CC2)c2ccccc21` gave Rtt109 Vps75 -1, ARFGAP1 inhibitor 14, ASAP1 GAP inh -3 and Efflux pump mplx 0.
Screening COc1ccc(C)cc1N(CC(=O)N1CCOCC1)S(C)(=O)=O returned Rtt109 Vps75 -2, FGF22 binding-1 0, ARFGAP1 inhibitor 14, ASAP1 GAP inh 0 and Efflux pump mplx 0.
C[C@@H]1CN([C@@H](C)CO)S(=O)(=O)c2ccc(C3=CCCC3)cc2O[C@@H]1CN(C)C(=O)Nc1ccc2c(c1)OCO2 was read as FGF22 binding-1 2.0*, FGF22 binding-2 -0.042[42 µM] and SYPRO no-protein inactive.
For CCn1cc(CN2CCc3c([nH]c4ccccc34)C2c2cccc(O)c2)c(C)n1 (stereo unspecified) the results were Rtt109 Vps75 -4, FGF22 binding-1 0, ARFGAP1 inhibitor 16, ASAP1 GAP inh 12 and Efflux pump mplx 0.
CNC[C@@H]1Oc2c(NS(=O)(=O)c3ccc(OC)cc3)cccc2C(=O)N([C@@H](C)CO)C[C@@H]1C was read as FGF22 binding-1 3.6*, FGF22 binding-2 0.14 and SYPRO no-protein inactive.
`N#Cc1ccc(NC(=O)Nc2cccc(C#N)c2)cc1` gave Rtt109 Vps75 -12, FGF22 binding-1 1.9*, ARFGAP1 inhibitor 13, ASAP1 GAP inh 7, Efflux pump mplx 0 and SYPRO no-protein 6.4µM*.
Screening CC1C=NC(S(=O)(=O)N2CC[C@@H]3[C@@H](CO)N(C)c4ccc(-c5ccc(F)cc5)cc4[C@@H]32)=N1 (stereo partly specified) returned FGF22 binding-1 2.0* and SYPRO no-protein inactive.
For CSCCC(NS(=O)(=O)c1ccc(Cl)c(Cl)c1)C(=O)O (stereo unspecified) the results were Rtt109 Vps75 -2, FGF22 binding-1 1.4*, ARFGAP1 inhibitor 8, ASAP1 GAP inh 4, Efflux pump mplx 0, FGF22 binding-2 -0.094 and SYPRO no-protein inactive.
`COC(=O)c1cc(OC)c(OC)cc1NC(=O)Cc1ccccc1[N+](=O)[O-]` gave Rtt109 Vps75 9, ARFGAP1 inhibitor -1, ASAP1 GAP inh 1 and Efflux pump mplx -3.
